Results reported in ChEMBL document CHEMBL2062496, “Identification of a sirtuin 3 inhibitor that displays selectivity over sirtuin 1 and 2” (Eur J Med Chem, 2012).
Calls of active or inactive are those of the source. No cut-off for these calls is given here.

Legend:
[1] = target: T1, NAD-dependent protein deacetylase sirtuin-1 (Homo sapiens) (UniProt Q96EB6); assay: Inhibition of human SIRT1 assessed as enzyme activity using Fluor-de-Lys as substrate at 1 mM by fluorometry; design: scale not given: the % may be the effect or the level left
T1 sequence (whole entry): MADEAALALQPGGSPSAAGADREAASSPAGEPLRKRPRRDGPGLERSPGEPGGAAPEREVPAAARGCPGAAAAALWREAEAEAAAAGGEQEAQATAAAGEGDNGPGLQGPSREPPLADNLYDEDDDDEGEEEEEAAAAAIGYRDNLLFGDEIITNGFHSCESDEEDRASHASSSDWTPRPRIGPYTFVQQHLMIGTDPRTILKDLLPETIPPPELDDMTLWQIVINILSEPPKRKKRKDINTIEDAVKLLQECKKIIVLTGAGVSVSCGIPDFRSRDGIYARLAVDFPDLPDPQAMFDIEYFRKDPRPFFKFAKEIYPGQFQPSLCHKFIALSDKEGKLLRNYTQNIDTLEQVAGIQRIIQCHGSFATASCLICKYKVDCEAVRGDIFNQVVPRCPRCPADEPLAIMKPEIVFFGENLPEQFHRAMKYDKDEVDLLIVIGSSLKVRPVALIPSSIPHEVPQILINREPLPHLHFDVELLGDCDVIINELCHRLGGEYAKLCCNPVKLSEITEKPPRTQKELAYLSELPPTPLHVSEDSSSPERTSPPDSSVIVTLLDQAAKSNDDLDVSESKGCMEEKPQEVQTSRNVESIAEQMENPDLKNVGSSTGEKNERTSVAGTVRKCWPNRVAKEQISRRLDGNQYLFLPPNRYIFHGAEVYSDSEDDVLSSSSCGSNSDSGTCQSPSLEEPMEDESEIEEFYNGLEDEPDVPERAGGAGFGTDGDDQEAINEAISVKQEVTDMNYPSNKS
In short: (§1)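 Commercial Fluor-de-Lys kit, substrate human p53 379–382 peptide (Arg-His-Lys-Lys(Ac)). Human Sirt1 or Sirt2 was incubated with substrate, NAD+ and compound at 1 mM, also tested at 100 µM. Fluorescence scales with Lys382 deacetylation. Activity is expressed relative to control, mean ± S.E.M. of 3–4 replicates.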

[2] = target: T2, NAD-dependent protein deacetylase sirtuin-2 (Homo sapiens) (UniProt Q8IXJ6); assay: Inhibition of human SIRT2 assessed as enzyme activity using Fluor-de-Lys as substrate at 1 mM by fluorometry; design: scale not given: the % may be the effect or the level left; in short: as §1
T2 sequence (whole entry): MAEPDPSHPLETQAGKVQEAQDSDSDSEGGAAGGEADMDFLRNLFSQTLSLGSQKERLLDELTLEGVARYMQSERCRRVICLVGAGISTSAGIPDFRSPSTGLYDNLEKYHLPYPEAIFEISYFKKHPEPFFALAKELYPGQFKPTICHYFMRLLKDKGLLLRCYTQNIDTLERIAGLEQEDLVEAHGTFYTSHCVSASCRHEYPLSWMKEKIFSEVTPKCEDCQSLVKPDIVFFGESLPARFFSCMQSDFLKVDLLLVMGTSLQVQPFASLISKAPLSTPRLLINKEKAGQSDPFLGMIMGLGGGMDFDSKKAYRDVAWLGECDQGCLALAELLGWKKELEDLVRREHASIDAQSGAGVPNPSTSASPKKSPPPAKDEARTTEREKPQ

[3] = target: T1, NAD-dependent protein deacetylase sirtuin-1 (Homo sapiens); assay: Inhibition of human SIRT1 assessed as enzyme activity using Fluor-de-Lys as substrate at 100 uM by fluorometry; in short: as §1
[4] = target: T2, NAD-dependent protein deacetylase sirtuin-2 (Homo sapiens); assay: Inhibition of human SIRT2 assessed as enzyme activity using Fluor-de-Lys as substrate at 100 uM by fluorometry; in short: as §1
SK-MEL-28 [5] = assay: Effect on ATP level in human SK-MEL-28 cells maintained in medium containing GF and glucose at 100 uM after 24 hrs by luciferase-based assay; type: functional, cell-based
In short: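 SK-MEL-28 cells in DMEM with 10% FBS, grown 24 h in 96-well plates in regular medium (growth factors, glucose), with or without compound at 100 µM. Antimycin served as positive control. Cellular ATP was released with a somatic cell releasing reagent and read by luciferase/luciferin bioluminescence. Mean ± S.E.M. of 10–14 replicates from 3 separate experiments.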

SK-MEL-28 [6] = assay: Reduction in ATP level in human SK-MEL-28 cells at 100 uM maintained in Locke's solution after 24 hrs by luciferase-based assay in absence of GF and glucose; type: functional, cell-based
In short: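 SK-MEL-28 cells were grown 24 h in Locke's saline lacking glucose and serum, with or without 100 µM compound; antimycin was the positive control. Cellular ATP was released with a somatic-cell releasing reagent, then luciferase/luciferin assay mix was added and bioluminescence read. Mean ± S.E.M. of 10–14 replicates from 3 separate experiments.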

[7] = Cytotoxicity against human SK-MEL-28 cells assessed as cell survival at 100 uM after 48 hrs; type: cell-based; settings: read-out: Survival
In short: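 SK-MEL-28 cells grown in DMEM with 10% foetal bovine serum, 2 mM L-glutamine, penicillin and streptomycin. Cells plated and grown 48 h with or without compound at 100 µM. On the test day, cells washed in Locke's solution (134 mM NaCl, 5 mM KCl, 4 mM NaHCO3, 10 mM HEPES pH 7.6, CaCl2, 1 mM MgCl2, 5 mM sucrose), then incubated 90 min at 37 °C. Survival expressed as percent of control.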

**Q.** For Cc1ccc(C(=O)Nc2ccc(S(=O)(=O)O)c3cc(S(=O)(=O)O)cc(S(=O)(=O)O)c23)cc1NC(=O)c1cccc(NC(=O)Nc2cccc(C(=O)Nc3cc(C(=O)Nc4ccc(S(=O)(=O)O)c5cc(S(=O)(=O)O)cc(S(=O)(=O)O)c45)ccc3C)c2)c1, which Activity [1] is on record?
**A.** 18%

**Q.** What about the Activity [2] of the same molecule?
**A.** 20%

**Q.** With NC(=O)/C=C/c1cccnc1 as the molecule, how does the Activity [1] read?
**A.** 99%

**Q.** What about the Activity [2] of the same molecule?
**A.** 109%

**Q.** And the inhibition [3]?
**A.** inactive

**Q.** And the inhibition [4]?
**A.** inactive

**Q.** What does the source list for O=C1NCc2ccncc21?
**A.** Activity [1]: 117%; Activity [2]: 145%; inhibition [3]: inactive; inhibition [4]: inactive

**Q.** For NC(=O)c1cccnc1, which Activity [2] is on record?
**A.** 71%

**Q.** What about the Activity (SK-MEL-28 [5]) of the same molecule?
**A.** inactive

**Q.** What about the Activity (SK-MEL-28 [6]) of the same molecule?
**A.** Active

**Q.** Which Activity [1] does the source give for O=C1NCc2ncccc21 here?
**A.** 88%

**Q.** What about the Activity [2] of the same molecule?
**A.** 111%

**Q.** What about the inhibition [3] of the same molecule?
**A.** inactive

**Q.** And the inhibition [4]?
**A.** inactive

**Q.** Which results are given for c1cncc(-n2ccnn2)c1?
**A.** Activity [1]: 97%; Activity [2]: 100%; inhibition [3]: inactive; inhibition [4]: inactive

**Q.** With c1cncc(-c2c[nH]nn2)c1 as the molecule, how does the viability at 48 h, 100 µM [7] read?
**A.** 69%

**Q.** Which results are given for O=C1NCCc2ncccc21?
**A.** Activity [1]: 86%; Activity [2]: 115%; inhibition [3]: inactive; inhibition [4]: inactive

**Q.** For Cc1ncccc1C(N)=O, which Activity [1] is on record?
**A.** 101%

**Q.** What about the Activity [2] of the same molecule?
**A.** 107%

**Q.** What about the inhibition [3] of the same molecule?
**A.** inactive

**Q.** And the inhibition [4]?
**A.** inactive

**Q.** With O=C1NCCc2ccncc21 as the molecule, how does the Activity [1] read?
**A.** 125%

**Q.** What about the Activity [2] of the same molecule?
**A.** 136%

**Q.** And the inhibition [3]?
**A.** inactive

**Q.** And the inhibition [4]?
**A.** inactive

**Q.** For NS(=O)(=O)c1cccnc1, which Activity [1] is on record?
**A.** 108%

**Q.** And the Activity [2]?
**A.** 115%

**Q.** What about the inhibition [3] of the same molecule?
**A.** inactive

**Q.** And the inhibition [4]?
**A.** inactive

**Q.** For Cc1ccncc1C(N)=O, which Activity [1] is on record?
**A.** 105%

**Q.** And the Activity [2]?
**A.** 110%

**Q.** What about the inhibition [3] of the same molecule?
**A.** inactive

**Q.** What about the inhibition [4] of the same molecule?
**A.** inactive
